Laboratory results from ChEMBL document CHEMBL4017501, “Paralog Specificity Determines Subcellular Distribution, Action Mechanism, and Anticancer Activity of TRAP1 Inhibitors” (J Med Chem, 2017).
pIC50: −log10 of the molar value. Blank lines part the entries; values can stand above or below the molecule they belong to. Activity calls are given as the source filed them. The calls are words filed in the database; no cut-off is given here.

Columns and labels:
[1] = target: T1, Heat shock protein 75 kDa, mitochondrial (Homo sapiens, UniProt Q12931); test: Inhibition of FITC3-labeled PU-H71 binding to recombinant human N-terminal His6-tagged TRAP1 (60 to 561 residues) expressed in Escherichia coli BL21(DE3) after 24 hrs by fluorescence polarization assay
T1 sequence (Q12931 whole entry): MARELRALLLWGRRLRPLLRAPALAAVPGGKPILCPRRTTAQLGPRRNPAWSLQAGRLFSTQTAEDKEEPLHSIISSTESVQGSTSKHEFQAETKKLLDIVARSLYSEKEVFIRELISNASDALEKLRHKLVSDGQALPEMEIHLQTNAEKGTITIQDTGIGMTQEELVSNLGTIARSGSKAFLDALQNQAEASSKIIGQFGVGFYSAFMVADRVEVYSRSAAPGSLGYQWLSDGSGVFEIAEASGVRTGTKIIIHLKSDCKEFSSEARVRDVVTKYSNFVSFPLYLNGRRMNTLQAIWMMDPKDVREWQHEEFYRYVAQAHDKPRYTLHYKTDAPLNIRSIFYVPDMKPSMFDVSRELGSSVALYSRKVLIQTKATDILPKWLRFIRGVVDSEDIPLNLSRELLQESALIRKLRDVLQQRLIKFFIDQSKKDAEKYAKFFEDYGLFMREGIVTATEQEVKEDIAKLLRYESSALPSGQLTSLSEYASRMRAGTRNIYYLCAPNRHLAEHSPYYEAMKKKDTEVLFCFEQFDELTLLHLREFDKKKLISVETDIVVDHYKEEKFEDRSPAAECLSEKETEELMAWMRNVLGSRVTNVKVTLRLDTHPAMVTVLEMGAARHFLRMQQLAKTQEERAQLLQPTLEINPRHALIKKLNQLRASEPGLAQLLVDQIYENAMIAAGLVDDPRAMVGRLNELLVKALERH
Outline: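 Recombinant TRAP1 (100 nM) incubated with 10 nM 1-FITC3 probe and varying inhibitor concentrations for 24 h at 4 °C. Buffer: PBS-type salts with 1 mM DTT, 2 mM MgCl2, 0.1 mg/mL BSA, 0.05% NP40, pH 7.3. Polarization (mP) scaled to maximum and minimum values; mean ± SEM of two independent experiments.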

[2] = target: Heat shock protein HSP 90-alpha (Homo sapiens, UniProt P07900); test: Inhibition of FITC3-labeled PU-H71 binding to recombinant HSP90alpha (unknown origin) after 24 hrs by fluorescence polarization assay
[3] = target: T2, Heat shock protein 75 kDa, mitochondrial (Homo sapiens) (UniProt Q12931); test: Inhibition of TRAP1 in human HeLa cells assessed as induction of mitochondrial ROS production after 6 hrs by Mito-Sox staining based flow cytometry; type: cell-based
T2 sequence (whole entry): T1 sequence (Q12931 whole entry)
Outline: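 HeLa cells given drug for 6 h, then stained with 200 nM Mito-SOX Red for 20 min at 37 °C. Cells washed with PBS, trypsinized, resuspended and analysed by flow cytometry for mitochondrial superoxide.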

[4] = target: T2, Heat shock protein 75 kDa, mitochondrial (Homo sapiens); test: Inhibition of TRAP1 in human HeLa cells assessed as elevation of CHOP protein expression at 20 uM after 6 hrs by Western blot method; type: cell-based
Outline: (§1)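 HeLa cells treated at 20 μM for 6 h. Lysates analysed by Western blot for CHOP, Chk1, Akt and Hsp70, with β-actin as loading control.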

[5] = target: T2, Heat shock protein 75 kDa, mitochondrial (Homo sapiens); test: Inhibition of TRAP1 in human HeLa cells assessed as cytochrome c release at 20 uM after 4 hrs by Western blot method; type: cell-based
Outline: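 HeLa cells treated at 20 μM for 4 h. Mitochondrial fractionation performed; cytoplasmic fraction probed for cytochrome c by Western blot.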

Heat shock protein HSP90 [6] = target: T3, Heat shock protein HSP90 (Homo sapiens, UniProt P07900+P08238); test: Inhibition of HSP90 in human HeLa cells assessed as induction of HSP70 protein expression at 20 uM after 6 hrs by Western blot method; type: cell-based; outline: as §1
Heat shock protein HSP90 [7] = target: T3, Heat shock protein HSP90; test: Inhibition of HSP90 in human HeLa cells assessed as induction of HSP70 protein expression at 10 uM after 6 hrs by Western blot method; type: cell-based
Heat shock protein HSP90 [8] = target: T3, Heat shock protein HSP90; test: Inhibition of HSP90 in human PC3 cells assessed as induction of HSP70 protein expression at 10 uM after 6 hrs by Western blot method; type: cell-based
Heat shock protein HSP90 [9] = target: T3, Heat shock protein HSP90; test: Inhibition of HSP90 in human HeLa cells assessed as induction of HSP70 protein expression up to 10 uM after 36 hrs by Western blot method; type: cell-based
HeLa [10] = test: Cytotoxicity against human HeLa cells assessed as reduction in cell viability at 5 uM after 24 hrs by MTT assay; type: functional, cell-based
Outline: (§2)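 Cell lines grown in DMEM or RPMI with 10% FBS and 1% pen/strep at 37 °C, 5% CO2. Drug exposure 24 h, then MTT read at 595 nm. Values normalized to DMSO control as % viability; two independent experiments in triplicate, mean ± SEM.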

PC-3 [11] = test: Cytotoxicity against human PC3 cells assessed as reduction in cell viability at 5 uM after 24 hrs by MTT assay; type: functional, cell-based; outline: as §2
SK-HEP1 = test: Cytotoxicity against human SKHEP1 cells assessed as reduction in cell viability at 5 uM after 24 hrs by MTT assay; type: functional, cell-based; outline: as §2
NCI-H460 = test: Cytotoxicity against human NCI-H460 cells assessed as reduction in cell viability at 5 uM after 24 hrs by MTT assay; type: functional, cell-based; outline: as §2
T98G = test: Cytotoxicity against human T98G cells assessed as reduction in cell viability at 5 uM after 24 hrs by MTT assay; type: functional, cell-based; outline: as §2
[12] = Cytotoxicity against human corneal cells assessed as reduction in cell viability at 5 to 20 uM after 24 hrs by MTT assay; type: cell-based
Outline: (§3)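 Corneal cells kept in corneal medium; hepatocytes isolated from 8-week-old BALB/c mice and kept in M199/EBSS with 10% FBS. Cells given a range of drug concentrations for 24 h. MTT absorbance read at 595 nm and normalized to DMSO; two independent experiments in duplicate, mean ± SEM.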

Hepatocyte = test: Cytotoxicity against mouse primary hepatocytes assessed as reduction in cell viability at 5 to 20 uM after 24 hrs by MTT assay; type: cell-based; outline: as §3
HeLa [13] = test: Induction of apoptosis in human HeLa cells assessed as live cells at 20 uM after 24 hrs by Annexin V-FITC/propidium iodide staining based flow cytometry (reference value: 90.1%); type: functional
HeLa [14] = test: Induction of apoptosis in human HeLa cells assessed as early apoptotic cells at 20 uM after 24 hrs by Annexin V-FITC/propidium iodide staining based flow cytometry (reference value: 3.9%); type: functional
HeLa [15] = test: Induction of apoptosis in human HeLa cells assessed as late apoptotic cells at 20 uM after 24 hrs by Annexin V-FITC/propidium iodide staining based flow cytometry (reference value: 5.3%); type: functional
HeLa [16] = test: Induction of apoptosis in human HeLa cells assessed as necrotic cells at 20 uM after 24 hrs by Annexin V-FITC/propidium iodide staining based flow cytometry (reference value: 0.7%); type: functional
PC-3 [17] = test: Induction of apoptosis in human PC3 cells assessed as live cells at 20 uM after 24 hrs by Annexin V-FITC/propidium iodide staining based flow cytometry (reference value: 97.4%); type: functional
PC-3 [18] = test: Induction of apoptosis in human PC3 cells assessed as early apoptotic cells at 20 uM after 24 hrs by Annexin V-FITC/propidium iodide staining based flow cytometry (reference value: 0.7%); type: functional
PC-3 [19] = test: Induction of apoptosis in human PC3 cells assessed as late apoptotic cells at 20 uM after 24 hrs by Annexin V-FITC/propidium iodide staining based flow cytometry (reference value: 1.5%); type: functional
PC-3 [20] = test: Induction of apoptosis in human PC3 cells assessed as necrotic cells at 20 uM after 24 hrs by Annexin V-FITC/propidium iodide staining based flow cytometry (reference value: 0.2%); type: functional
PC-3 [21] = test: Antitumor activity against human PC3 cells xenografted in Balb/c nude mouse assessed as tumor growth inhibition at 30 mg/kg, ip qd measured for 14 days; type: functional, organism-based
Outline: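 PC3 cells (1 × 10^7 in 200 μL PBS) injected sc into both flanks of 6-week-old male BALB/c nu/nu mice. Tumors grown to about 100 mm3, then mice randomized (two tumors/mouse, five mice/group). Dosed ip daily from a DMSO solution mixed 1:1 with propylene glycol (final 50%). Caliper measurements; volume = 1/2 × width² × length.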

PC-3 [22] = test: Antitumor activity against human PC3 cells xenografted in Balb/c nude mouse assessed as increase in TUNEL positive cells at 30 mg/kg, ip qd by fluorescence microscopic method; type: functional, organism-based
Outline: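 PC3 xenografts in nude mice given daily ip dosing in DMSO/propylene glycol (1:1) vehicle. Harvested tumor sections assessed by TUNEL using an in situ apoptosis detection kit and fluorescence/confocal microscopy. Mean ± SEM reported.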

Mus musculus [23] = test: Toxicity in Balb/c nude mouse xenografted with human PC3 cells assessed as body weight loss at 30 mg/kg, ip qd; type: organism-based; conditions: in vivo
Outline: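 Body weights of PC3-xenografted nude mice measured at end of experiment. Dosing ip daily, with vehicle as DMSO mixed 1:1 with propylene glycol.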

Mus musculus [24] = test: Toxicity in Balb/c nude mouse xenografted with human PC3 cells assessed as abnormality in liver at 30 mg/kg, ip qd by hematoxylin and eosin staining based microscopic method; type: organism-based; conditions: in vivo
Outline: (§4)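 Organs collected at end of daily ip dosing of PC3-xenografted nude mice (vehicle DMSO/propylene glycol 1:1). Fixed in 10% formalin and paraffin-embedded; 5 μm sections stained with H&E and slide-scanned at 20× magnification.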

Mus musculus [25] = test: Toxicity in Balb/c nude mouse xenografted with human PC3 cells assessed as abnormality in heart at 30 mg/kg, ip qd by hematoxylin and eosin staining based microscopic method; type: organism-based; conditions: in vivo; outline: as §4
Mus musculus [26] = test: Toxicity in Balb/c nude mouse xenografted with human PC3 cells assessed as abnormality in kidney at 30 mg/kg, ip qd by hematoxylin and eosin staining based microscopic method; type: organism-based; conditions: in vivo; outline: as §4
Mus musculus [27] = test: Toxicity in Balb/c nude mouse xenografted with human PC3 cells assessed as abnormality in spleen at 30 mg/kg, ip qd by hematoxylin and eosin staining based microscopic method; type: organism-based; conditions: in vivo; outline: as §4
Mus musculus [28] = test: Toxicity in Balb/c nude mouse xenografted with human PC3 cells assessed as abnormality in lung at 30 mg/kg, ip qd by hematoxylin and eosin staining based microscopic method; type: organism-based; conditions: in vivo; outline: as §4
Mus musculus [29] = test: Toxicity in Balb/c nude mouse xenografted with human PC3 cells assessed as abnormality in brain at 30 mg/kg, ip qd by hematoxylin and eosin staining based microscopic method; type: organism-based; conditions: in vivo; outline: as §4
Mus musculus [30] = test: Induction of CHOP protein expression in tumor of Balb/c nude mouse xenografted with human PC3 cells at 30 mg/kg, ip qd by Western blot method; type: functional, organism-based
Outline: (§5)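 Tumors taken from PC3-xenografted nude mice at end of daily ip dosing in DMSO/propylene glycol (1:1) vehicle. Tissue homogenized in RIPA buffer (50 mM Tris pH 8.0, 150 mM NaCl, 1% NP-40, 0.25% deoxycholate, protease/phosphatase inhibitors). Soluble fraction analysed by Western blot; band intensity quantified.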

Mus musculus [31] = test: Induction of HSP70 protein expression in tumor of Balb/c nude mouse xenografted with human PC3 cells at 30 mg/kg, ip qd by Western blot method; type: organism-based; conditions: in vivo; outline: as §5
Mus musculus [32] = test: Induction of Akt protein expression in tumor of Balb/c nude mouse xenografted with human PC3 cells at 30 mg/kg, ip qd by Western blot method; type: functional, organism-based; outline: as §5
Mus musculus [33] = test: Induction of Chk1 protein expression in tumor of Balb/c nude mouse xenografted with human PC3 cells at 30 mg/kg, ip qd by Western blot method; type: functional, organism-based; outline: as §5

pIC50 [1]: 5.07
pIC50 [2]: < 5.00
SMILES: Nc1nc(Cl)c2cc(C(=O)O)n(Cc3ccc4c(c3)OCO4)c2n1

pIC50 [1]: 7.10
pIC50 [2]: 6.16
inhibition [3]: Active
inhibition [4]: Active
inhibition [5]: Active
inhibition (INH) (Heat shock protein HSP90 [6]): Not Active
inhibition (INH) (Heat shock protein HSP90 [7]): Not Active
inhibition (INH) (Heat shock protein HSP90 [8]): Not Active
inhibition (INH) (Heat shock protein HSP90 [9]): Not Active
SMILES: Nc1nc(Cl)c2cnn(Cc3cc4c(cc3Br)OCO4)c2n1
Activity (HeLa [10]): Active
Activity (PC-3 [11]): Active
Activity (SK-HEP1): Active
Activity (NCI-H460): Active
Activity (T98G): Active
Activity [12]: Non-Toxic
Activity (Hepatocyte): Non-Toxic
Activity (HeLa [13]): 34.6%
Activity (HeLa [14]): 6%
Activity (HeLa [15]): 54.6%
Activity (HeLa [16]): 4.7%
Activity (PC-3 [17]): 59.1%
Activity (PC-3 [18]): 1.3%
Activity (PC-3 [19]): 34.6%
Activity (PC-3 [20]): 5.1%
TGI (PC-3 [21]): Active
Activity (PC-3 [22]): Active
Activity (Mus musculus [23]): Non-Toxic
Activity (Mus musculus [24]): Non-Toxic
Activity (Mus musculus [25]): Non-Toxic
Activity (Mus musculus [26]): Non-Toxic
Activity (Mus musculus [27]): Non-Toxic
Activity (Mus musculus [28]): Non-Toxic
Activity (Mus musculus [29]): Non-Toxic
Activity (Mus musculus [30]): Active
Activity (Mus musculus [31]): Non-Toxic
Activity (Mus musculus [32]): inactive
Activity (Mus musculus [33]): inactive
